Reference: ChEMBL document CHEMBL1212802, “Newly identified antibacterial compounds are topoisomerase poisons in African trypanosomes” (Antimicrob Agents Chemother, 2010)
The source made the active and inactive calls.

Columns and labels:
[1] = tested on: Trypanosoma brucei brucei; assay: Inhibition of mitochondrion topoisomerase 1A in Trypanosoma brucei brucei MiTat 1.2 strain 427 bloodstream assessed as protection of linerarizd minicircle from lambda exonuclase at 63 uM
Procedure, shortened: (§1)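 Cells were treated 1 h at 37°C, lysed with SDS, and digested with proteinase K and RNase. DNA was phenol-extracted, precipitated and cleaned up. It was then digested with λ exonuclease (glycine-KOH pH 9.4, MgCl2, BSA) or exonuclease III (Bis-Tris-propane pH 7.0, MgCl2, DTT) for 30 min at 37°C. HindIII-linearized pBluescript served as internal control. Minicircles were detected by Southern blot.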

[2] = tested on: Trypanosoma brucei brucei; assay: Inhibition of mitochondrion topoisomerase 1A in Trypanosoma brucei brucei MiTat 1.2 strain 427 bloodstream assessed as protection of linerarizd minicircle from exonuclase 3 at 25.5 uM; procedure, shortened: as §1
[3] = tested on: Trypanosoma brucei brucei; assay: Antitrypanosomal activity against Trypanosoma brucei brucei MiTat 1.2 strain 427 bloodstream by acid phosphatase method; format: functional, organism-based
Procedure, shortened: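 Bloodstream cells at 2 × 10^5/ml were given 2× serial dilutions of compound (final DMSO ≤1%), quadruplicate wells, for 20–24 h at 37°C. Motility was checked microscopically. p-Nitrophenyl phosphate in acetate buffer pH 5.5 with Triton X-100 was added for 5 h at 37°C, then A405 was read. Three runs; EC50 from Emax model fit; outliers removed by Chauvenet's criterion.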

[4] = tested on: Trypanosoma brucei brucei; assay: Inhibition of mitochondrion topoisomerase 1A in Trypanosoma brucei brucei MiTat 1.2 strain 427 bloodstream assessed as increase in protein-sensitive linear DNA forms at 60-100 uM
Procedure, shortened: (§2)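 Free minicircle profiles: 1.2 × 10^7 cells were exposed to compound for 30 min at 37°C. Cells were lysed in SDS/EDTA buffer with or without proteinase K (2 h, 55°C), then treated with RNase A. DNA was run on 1.5% agarose with ethidium bromide and Southern-blotted with a 32P probe to the conserved 124-bp minicircle sequence. Read by phosphorimaging.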

[5] = tested on: Trypanosoma brucei brucei; assay: Inhibition of topoisomerase in Trypanosoma brucei brucei MiTat 1.2 strain 427 bloodstream assessed as enzyme-DNA cleavable complex at 50 uM (RvB = 2.2 +/- 0.05%)
Procedure, shortened: (§3)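 KSDS assay: cells at 10^7/ml in thymidine-free medium were labelled 1 h at 37°C with [3H]thymidine, washed, and treated 30 min at 37°C with DMSO, 500 μM etoposide or compound, in triplicate. Lysates in SDS/EDTA with calf thymus DNA were heated 10 min at 65°C, then KCl-precipitated and washed, and the precipitate was scintillation-counted. Percent trapped DNA = KSDS cpm ÷ TCA-precipitable cpm of untreated cells.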

[6] = tested on: Trypanosoma brucei brucei; assay: Inhibition of mitochondrion topoisomerase 1A in Trypanosoma brucei brucei MiTat 1.2 strain 427 bloodstream assessed as increase in protein-sensitive linear DNA forms at 0-40 uM; procedure, shortened: as §2
[7] = tested on: Trypanosoma brucei brucei; assay: Antitrypanosomal activity against Trypanosoma brucei brucei MiTat 1.2 strain 427 bloodstream assessed as decrease in topoisomerase 1Amt level at 0-100 uM; format: functional, organism-based
Procedure, shortened: (§4)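 Western band depletion: 1.2 × 10^7 cells in medium were exposed to compound for 30 min at 37°C. A portion taken just before lysis was lysed in SDS/DTT sample buffer and run on SDS-PAGE. Blots were probed for c-Myc-tagged topoisomerase IAmt (anti-c-Myc) and for topoisomerase IImt (specific antiserum), with enolase as loading control. Free enzyme was quantitated densitometrically.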

[8] = tested on: Trypanosoma brucei brucei; assay: Antitrypanosomal activity against Trypanosoma brucei brucei MiTat 1.2 strain 427 bloodstream assessed as decrease in topoisomerase 1Amt level at 0-120 uM; format: functional, organism-based; procedure, shortened: as §4
[9] = tested on: Trypanosoma brucei brucei; assay: Inhibition of mitochondrion topoisomerase 1A in Trypanosoma brucei brucei MiTat 1.2 strain 427 bloodstream assessed as protection of linerarizd minicircle from exonuclase 3 at 63 uM; procedure, shortened: as §1
[10] = tested on: Trypanosoma brucei brucei; assay: Inhibition of mitochondrion topoisomerase 1A in Trypanosoma brucei brucei MiTat 1.2 strain 427 bloodstream assessed as protection of linerarizd minicircle from lambda exonuclase at 25.5 uM; procedure, shortened: as §1
[11] = tested on: Trypanosoma brucei brucei; assay: Antitrypanosomal activity against Trypanosoma brucei brucei MiTat 1.2 strain 427 bloodstream assessed as decrease in topoisomerase 2mt level at 0-100 uM; format: functional, organism-based; procedure, shortened: as §4
Nucleic Acid = assay: Binding affinity to plasmid DNA assessed as DNA unwinding in presence of vaccinia virus topoisomerase 1B by electrophoresis; format: nucleic-acid assay
Procedure, shortened: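 Supercoiled pBluescript, or pBluescript pre-relaxed with E. coli topoisomerase IA (250 ng), was exposed to a range of compound concentrations in 50 mM Tris HCl pH 7.5, 50 mM NaCl, 5 mM MgCl2. Then 1 pM vaccinia topoisomerase IB was added (1 h, 37°C). Reactions were SDS-quenched, run on 1% agarose in Tris-borate-EDTA, and stained with ethidium bromide.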

[12] = tested on: Trypanosoma brucei brucei; assay: Inhibition of topoisomerase in Trypanosoma brucei brucei MiTat 1.2 strain 427 bloodstream assessed as enzyme -DNA cleavable complex at 50 uM relative to DMSO; procedure, shortened: as §3
[13] = tested on: Trypanosoma brucei brucei; assay: Antitrypanosomal activity against Trypanosoma brucei brucei MiTat 1.2 strain 427 bloodstream assessed as decrease in topoisomerase 2mt level at 0-120 uM; format: functional, organism-based; procedure, shortened: as §4

O=c1c2cccc3c2c(nn1CN1CCCCC1)-c1ccccc1-3
inhibition [1]: inactive | inhibition [2]: Active | EC50 [3]: 16.9 µM | inhibition [4]: inactive | % DNA in cleavable complexes [5]: 1.7% | inhibition [6]: Active | Activity [7]: inactive | Activity [8]: inactive | inhibition [9]: Active | inhibition [10]: inactive | Activity [11]: Active | Activity (Nucleic Acid): Dose-dependent effect | Ratio [12]: 0.77 | Activity [13]: Active

CN(C)CCc1cc2c(c3c1ccc1ccccc13)OCO2
inhibition [1]: inactive | inhibition [2]: Active | EC50 [3]: 6.3 µM | inhibition [4]: inactive | % DNA in cleavable complexes [5]: 1.9% | inhibition [6]: Active | Activity [7]: inactive | Activity [8]: inactive | inhibition [9]: Active | inhibition [10]: inactive | Activity [11]: Active | Activity (Nucleic Acid): Dose-dependent effect | Ratio [12]: 0.86 | Activity [13]: Active
